Experimental findings from ChEMBL document CHEMBL4316648, “Ipomeolides A and B, Resin Glycosides from Ipomoea pes-caprae and Combination Therapy of Ipomeolide A with Doxorubicin” (J Nat Prod, 2019) are described below.

pIC50: −log10 of the molar value. Active and inactive are the calls of the source. The rule behind the calls is not given here.

One data set relates to A549. The data set is described as follows: Cytotoxicity in human A549 cells assessed as reduction in cell viability incubated for 48 hrs by MTT assay. It is filed as functional, cell-based. The procedure, abridged:
(§1)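 Human tumour lines grown in DMEM with 10% fetal calf serum, 37 °C, 5% CO2, passaged at 60–70% confluency. About 5000 cells/well seeded in triplicate and grown 24 h. Medium then replaced with medium containing compound at various concentrations. After 48 h, MTT (5 mg/mL) added for 4 h. DMSO-soluble formazan read at 590 nm. Doxorubicin served as positive control.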
(Tetrazolium assays rely on reduction of a dye to a coloured formazan, in cell work by metabolically active cells.)

In a further data set the test system is MDA-MB-231. The data set is described as follows: Cytotoxicity in human MDA-MB-231 cells assessed as reduction in cell viability incubated for 48 hrs by MTT assay. The format is functional, cell-based. The gist of the method: as §1
A further data set concerns MCF7. The data set is described as follows: Cytotoxicity in human MCF7 cells assessed as reduction in cell viability incubated for 48 hrs by MTT assay. It is filed as functional, cell-based. The procedure, abridged:
as §1

For the next data set, the system named is HL-60. In words: Cytotoxicity in human HL60 cells assessed as reduction in cell viability incubated for 48 hrs by MTT assay. The format is functional, cell-based. The gist of the method: as §1
Data set [1] in a line: Toxicity in human K562 cells assessed as reduction in cell viability incubated for 72 hrs by MTT assay. It is filed as cell-based. The following applies: read-out: LD50. The procedure, abridged:
(§2)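 K562 cells were grown in DMEM with 10% fetal calf serum at 37 °C in 5% CO2. About 5000 cells per well were seeded and grown 24 h. Medium was then replaced with medium holding various compound concentrations for 72 h. Viability was measured by MTT (4 h), reading formazan in DMSO at 590 nm. Survival was compared with untreated control, in triplicate.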

Data set [2] concerns K562. In words: Toxicity in human K562 cells assessed as reduction in cell viability up to 10 uM incubated for 72 hrs by MTT assay. It is filed as cell-based. Conditions: k562, 72 h. The gist of the method:
(§3)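 K562 leukaemia cells seeded at equal numbers per well and exposed for 72 h to doxorubicin (1 or 2 μM), the test agent at varying concentrations, or both. Surviving cells counted relative to untreated control. Significance was taken as P < 0.05.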

Data set [3] concerns K562. The data set is described as follows: Cytotoxicity in human K562 cells assessed as reduction in cell viability incubated for 48 hrs by MTT assay. It is filed as functional, cell-based. The following applies: K562, 48 h. The gist of the method: as §1
For data set [4], the system named is K562. In words: Potentiation of doxorubicin-induced apoptotic cell death in human K562 cells at 4 uM in presence of 1 uM doxorubicin incubated for 72 hrs by Annexin V/propidium iodide staining based assay. The format is functional. The gist of the method: (§4)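 K562 cells treated for 72 h with doxorubicin, the test agent, or the two combined. They were then stained with labelled annexin V and propidium iodide to show surface phosphatidylserine, and imaged by fluorescence microscopy.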

The test system of data set [5] is K562. The data set is described as follows: Potentiation of doxorubicin-induced cytotoxicity in human K562 cells assessed as induction of cell death at 3 to 10 uM in presence of 1 uM doxorubicin incubated for 72 hrs by MTT assay. The format is functional, cell-based. The gist of the method: as §3
Data set [6] concerns K562. In words: Potentiation of doxorubicin-induced cytotoxicity in human K562 cells assessed as induction of cell death at 4 uM in presence of 1 uM doxorubicin incubated for 72 hrs by MTT assay. It is filed as functional. The gist of the method: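 K562 cells were grown in DMEM with 10% FCS at 37 °C in 5% CO2 and seeded at about 5000 cells per well for 24 h. They were cotreated for 72 h with 1 or 2 μM doxorubicin plus varying test compound up to 10 μM. Survival was read by MTT at 590 nm against untreated control, in triplicate. Significance was set at P < 0.05.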

Data set [7] has as its system K562. The data set is described as follows: Toxicity in human K562 cells assessed as induction of apoptotic cell death at 4 uM incubated for 72 hrs by Annexin V/propidium iodide staining based assay. The following applies: k562, 72 h. The procedure, abridged: as §4
For data set [8], the system named is K562. In words: Potentiation of doxorubicin-induced cytotoxicity in human K562 cells assessed as induction of cell death in presence of doxorubicin incubated for 72 hrs by MTT assay. The following applies: K562, 72 h. It is filed as functional, cell-based. The gist of the method:
as §3

Data set [9] deals with K562. In words: Potentiation of doxorubicin-induced cytotoxicity in human K562 cells assessed as induction of cell death at 1 to 10 uM in presence of 2 uM doxorubicin incubated for 72 hrs by MTT assay. The format is functional, cell-based. The procedure, abridged: as §3
Data set [10] has as its system K562. In words: Potentiation of doxorubicin-induced cytotoxicity in human K562 cells assessed as induction of cell death in presence of 1 uM doxorubicin incubated for 72 hrs by MTT assay. The following applies: K562, 72 h, read-out: MEC. The format is functional. The gist of the method: as §3
The test system of data set [11] is K562. The data set is described as follows: Cytotoxicity in human K562 cells assessed as reduction in cell viability incubated for 72 hrs by MTT assay. The format is functional. The following applies: K562, 72 h, read-out: LD50 (the source's name). The procedure, abridged: as §2
Data set [12] concerns K562. In words: Induction of apoptotic cell death in human K562 cells at 1 uM incubated for 72 hrs by Annexin V/propidium iodide staining based assay. It is filed as functional. The procedure, abridged:
as §4

Data set [13] concerns K562. In words: Cytotoxicity in human K562 cells assessed as induction of cell death at 1 uM incubated for 72 hrs by MTT assay. It is filed as functional. The procedure, abridged: as §2

A word on the pIC50: it is −log10 of the IC50, conventionally taken in molar units.

With `CCCCCCCCCCCC(=O)O[C@H]1[C@H](O[C@@H]2[C@@H](O[C@@H]3O[C@@H](C)[C@H](OC(=O)[C@@H](C)CC)[C@@H](O)[C@H]3OC(=O)/C=C/c3ccccc3)[C@H]3OC(=O)CCCCCCCCC[C@@H](CCCCC)O[C@@H]4O[C@H](C)[C@@H]5OC(C)(C)O[C@@H]5[C@H]4O[C@@H]3O[C@H]2C)O[C@@H](C)[C@H](O[C@@H]2O[C@@H](C)[C@H](O)[C@H]3OC(C)(C)O[C@@H]23)[C@H]1O`, the outcome in the data set on A549, in the data set on MDA-MB-231, with MCF7 and in the data set on HL-60 was inactive.
With `CCCCCCCCCCCC(=O)O[C@H]1[C@H](O[C@@H]2[C@@H](O[C@@H]3O[C@@H](C)[C@H](OC(=O)[C@@H](C)CC)[C@H]4OC(C)(C)O[C@@H]34)[C@H]3OC(=O)CCCCCCCCC[C@@H](CCCCC)O[C@@H]4O[C@H](C)[C@@H]5OC(C)(C)O[C@@H]5[C@H]4O[C@@H]3O[C@H]2C)O[C@@H](C)[C@H](O[C@@H]2O[C@@H](C)[C@H](O)[C@H]3OC(C)(C)O[C@@H]23)[C@H]1O`, the outcome in the data set on A549, in the data set on MDA-MB-231, in the data set with MCF7 and with HL-60 was inactive.
`CCCCCCCCCCCC(=O)O[C@H]1[C@H](O[C@@H]2[C@@H](O[C@@H]3O[C@@H](C)[C@H](OC(=O)[C@@H](C)CC)[C@@H](O)[C@H]3O)[C@H]3OC(=O)CCCCCCCCC[C@@H](CCCCC)O[C@@H]4O[C@H](C)[C@H](O)[C@H](O)[C@H]4O[C@@H]3O[C@H]2C)O[C@@H](C)[C@H](O[C@@H]2O[C@@H](C)[C@H](O)[C@@H](O)[C@H]2O)[C@H]1O`: the CC50 at 72 h in data set [1] is 20 µM. Further, the Activity result is “Non-Toxic” in the data set with K562 [2], 47% in the data set with K562 [6] and “Non-Toxic” in the data set with K562 [7]. Besides, the pIC50 in the data set with K562 [3] is 4.74; in the data set with K562 [8], 5.07. Moreover, the result in the data set on K562 [4], in the data set on K562 [5] and in the data set on K562 [9] was Active. The outcome with A549, in the data set on MDA-MB-231, in the data set on MCF7 and with HL-60 was inactive. Further, the minimal effective concentration in the data set with K562 [10] was found to be 4 µM.
Turning to `COc1cccc2c1C(=O)c1c(O)c3c(c(O)c1C2=O)C[C@@](O)(C(=O)CO)C[C@@H]3O[C@H]1C[C@H](N)[C@H](O)[C@H](C)O1` [DOXORUBICIN], the CC50 in the data set on K562 [11] worked out at 2 µM. Besides, the outcome in the data set with K562 [12] was inactive. Also, in the data set on K562 [13], the Activity was 11%.
